An excerpt weighted towards active compounds, which were near 4.2% of everything screened.
TMEM16A act: TMEM16A chloride channel activators or potentiators, primary screen, cell-based, HTS; HEK293 TMEM16A/YFP-H148Q/I152L, iodide quench fluorescence; stronger effect = lower value; AID 623877, 2012; Anoctamin-1 (Mus musculus), Q8BHY3; B-score at 10 µM; actives 0.3% (n = 340,000);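 active means fluorescence-ratio B-score plate-corrected deviation score at least 3 library SD below zero, with starting fluorescence score within 5 deviations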;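 further: channel opened by trigger with iodide after compound preincubation; score built on the fluorescence ratio of max minus min over baseline; more negative score means more quench and so TMEM16A activation or potentiation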
UPR XBP1 act: activators of adaptive XBP1 UPR arm, primary screen, cell-based, CHO-XBP1 luciferase reporter, luminescence, uHTS; IRE1-XBP1 UPR activation; percent of tunicamycin response, DMSO as zero; activation, % at 20 µM; actives 0.33% (n = 330,000);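 active means versus positive control, 20 µM dose yields 30% or more activation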
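Material: CHO-XBP1 cells stably carrying IRE1-XBP1-driven luciferase reporter | Medium: F12 with 10% serum | Compound dosing: 20 µM single concentration, DMSO 1% | Incubation: Overnight seeding at 37 °C, 6 h compound treatment at 37 °C | Detection: Steady-Glo luminescence read | Read-out basis: % activation of reporter signal versus tunicamycin and DMSO controls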
TMEM16A inh: TMEM16A chloride channel inhibitors, primary screen, cell-based, HTS; Anoctamin-1 (Mus musculus), Q8BHY3; HEK293 TMEM16A/YFP iodide influx fluorescence, ionomycin; normalized B-score (activity score, 25-100; higher = stronger inhibition) at 10 µM; actives 1.2% (n = 310,000); AID 588511, 2011;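 active means ratio plate-corrected score three or more library SD toward inhibition, starting fluorescence score within five deviations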;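 further: score derived from kinetic fluorescence span divided by baseline fluorescence per well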
Hep lipid drop: inhibitors of hepatocyte lipid droplet formation, primary screen, imaging, high-throughput imaging, BODIPY stain | AML12 mouse hepatocytes, oleate lipid droplets | inhibition, % at 6.5 µM | actives 0.4% (n = 240,000);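 active means lipid droplet intensity inhibited by at least 50%, with more than 500 cells counted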
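material = mouse AML12 hepatocyte cell line, fixed after treatment | also added = 100 µM oleic acid challenge | doses = compound at 6.5 µM only | schedule = overnight exposure | technique = Image-based BODIPY and DAPI two-channel analysis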
UPR CHOP act: activators of apoptotic CHOP UPR arm, primary screen, cell-based, CHO-CHOP luciferase reporter, luminescence, uHTS; UPR activation; percent of tunicamycin response over DMSO baseline; AID 449763, 2010; activation, % at 10 µM; actives 0.34% (n = 330,000);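 active means at 10 µM dose, activation of 40% or more, normalized to positive control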
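System: CHO-CHOP luciferase reporter cell line | Buffer or medium: F12 medium containing 10% fetal bovine serum | Doses: One dose, 10 µM in 0.5% DMSO | Times: 6 h compound exposure at 37 °C after overnight seeding | Signal: Luciferase luminescence | Read-out: % activation vs tunicamycin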
CHOP inhibitor: inhibitors of CHOP promoter induction, primary screen, cell-based, unfolded protein response, luciferase reporter. CHO-K1 CHOP-promoter luciferase, tunicamycin-induced, 15-18 h. inhibition, % at 10 µM. actives 3.8% (n = 220,000);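 active means compounds that reduced the stress-induced luciferase reporter signal by more than about 70% of percent inhibition, limit read from the data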
TMEM16A reconf: TMEM16A chloride channel inhibitors, confirmation, cell-based, re-confirmation; shares compounds with TMEM16A inh; inhibition, % at 10 µM; HEK293 TMEM16A/YFP-H148Q, iodide quench fluorescence; ionomycin added to raise cell calcium; actives 39% (n = 2,300);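 active means mean duplicate percent inhibition, scaled so buffer wells are 0 and the reference blocker 100, over three buffer SD above buffer mean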
HEK293 Ca mobil: calcium mobilization in TMEM16A/YFP HEK293 cells, confirmation, counter-screen for TMEM16A inhibitor project; shares compounds with TMEM16A inh; Fluo4 calcium mobilization; calcium response (% of ionomycin), % at 10 µM; actives 2% (n = 2,300);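 active means duplicate-averaged calcium signal over 20% of the ionomycin maximum, relative to buffer baseline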;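 further: each well's signal is peak minus trough fluorescence divided by its pre-addition baseline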
Parental YFP cnt: iodide YFP quench changes in parental YFP-HEK293, counter-screen for TMEM16A inhibitor project, cell-based; shares compounds with TMEM16A inh; ionomycin; YFP ratio F(max-min)/F0 at 10 µM; 2,300 tested, under 10 active; AID 652233, 2013;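 active means yellow fluorescent protein signal ratio exceeding the buffer control mean by over 5 SD of those controls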;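 further: ratio is mean of duplicate wells from kinetic YFP trace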
ClC-1 inh: ClC-1 chloride channel inhibition, selectivity assay for TMEM16A inhibitor project, cell-based, voltage-dependent ClC-1; shares compounds with TMEM16A inh; CHO ClC-1-YFP, iodide influx fluorescence quench; iodide control reads 0, buffer control 100; ratio percent, % at 10 µM; 2,300 tested, under 10 active; AID 652236, 2013;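 active means duplicate-mean ratio percent above the mean of iodide-only control wells, which defines zero, plus 5 of their SD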;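 further: higher percent means stronger block of ClC-1 iodide influx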
A number is an active result.

Screening C=CCN(c1ccccc1)S(=O)(=O)c1cccc(C(=O)Nc2ccncc2)c1 returned TMEM16A act inactive, UPR XBP1 act inactive, TMEM16A inh 100, UPR CHOP act inactive, TMEM16A reconf 20%, HEK293 Ca mobil inactive, Parental YFP cnt inactive and ClC-1 inh inactive.
Nc1nc(Cl)cc(N2CCC(c3cc(-c4ccc(Cl)cc4Cl)n[nH]3)CC2)n1 was read as TMEM16A act inactive, UPR XBP1 act inactive, TMEM16A inh 100, UPR CHOP act inactive, CHOP inhibitor 89, TMEM16A reconf inactive, HEK293 Ca mobil inactive, Parental YFP cnt inactive and ClC-1 inh inactive.
For CCOC(=O)N1CCN(c2nc3ccccc3nc2C(C#N)S(=O)(=O)c2ccc(C)cc2)CC1 (stereo not given) the results were TMEM16A act inactive, UPR XBP1 act inactive, TMEM16A inh 100, Hep lipid drop inactive, UPR CHOP act inactive, CHOP inhibitor inactive, TMEM16A reconf 76.0%, HEK293 Ca mobil inactive, Parental YFP cnt inactive and ClC-1 inh inactive.
For O=C(O)CN(c1ccccc1F)S(=O)(=O)c1ccccc1 the results were TMEM16A act inactive, UPR XBP1 act inactive, TMEM16A inh inactive, UPR CHOP act inactive, CHOP inhibitor inactive, TMEM16A reconf inactive, HEK293 Ca mobil inactive, Parental YFP cnt inactive and ClC-1 inh inactive.
`O=C(CCCSc1nc2ccccc2[nH]1)N1CCN(c2ccc([N+](=O)[O-])cc2)CC1` gave TMEM16A act inactive, UPR XBP1 act inactive, TMEM16A inh 25, Hep lipid drop inactive, UPR CHOP act inactive, CHOP inhibitor 73.1, TMEM16A reconf 20.5%, HEK293 Ca mobil inactive, Parental YFP cnt inactive and ClC-1 inh inactive.
`NC(=S)N=Nc1c(O)n(Cc2ccc(F)cc2)c2ccccc12` gave TMEM16A act inactive, UPR XBP1 act inactive, TMEM16A inh inactive, Hep lipid drop inactive, UPR CHOP act inactive and CHOP inhibitor inactive.
CC(=O)c1ccc(-c2ccc(C(=O)N(C)Cc3nc4ccccc4c(=O)[nH]3)o2)cc1 was read as TMEM16A act inactive, UPR XBP1 act inactive and UPR CHOP act inactive.
Screening C[C@H](CO)N1C[C@H](C)[C@@H](CN(C)S(C)(=O)=O)Oc2ccc(NC(=O)NC3CCCCC3)cc2C1=O returned TMEM16A act inactive, UPR XBP1 act inactive and UPR CHOP act inactive.
`CCOC(=O)N1C2c3ccccc3C(c3ccccc32)N1C(=O)OCC` gave TMEM16A act inactive.

Screens (PubChem)
